Results as given in ChEMBL document CHEMBL2021842, “COMPARE analysis of the toxicity of an iminoquinone derivative of the imidazo[5,4-f]benzimidazoles with NAD(P)H:quinone oxidoreductase 1 (NQO1) activity and computational docking of quinones as NQO1 substrates” (Bioorg Med Chem, 2012).

Legend:
HeLa = experiment: Cytotoxicity against human HeLa cells assessed as reduction in mean cell viability after 72 hrs by MTT assay; format: functional, cell-based
Method in brief: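 HeLa-CCL-2 cells in DMEM with 10% heat-inactivated FBS, 2 mM L-glutamine and nonessential amino acids. Plated at 1000 cells/well with 24 h adherence. Treated in ethanol (1% final) for 72 h at 37 °C under 5% CO₂, with ethanol controls. Absorbance of DMSO-dissolved formazan at 550 nm, 690 nm reference. IC₅₀ by nonlinear regression of percent viability.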

K562 [1] = experiment: Growth inhibition of human K562 cells assessed as cell growth at 10 uM relative to untreated control; format: functional; details: read-out: Activity
Method in brief: (§1)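 NCI DTP 60-cell-line screen, first stage: a single 10 µM dose of compound given to the human tumour panel. Result reported as percent growth relative to control, on a mean growth graph.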

SR [2] = experiment: Growth inhibition of human SR cells assessed as cell growth at 10 uM relative to untreated control; format: functional; details: read-out: Activity
Method in brief: (§2)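 This is the first stage of the NCI DTP 60-human-tumour-cell-line screen, covering nine tissue types. Cells receive a single dose of the test compound, and the output is reported as mean growth %.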

NCI-H322M = experiment: Growth inhibition of human NCI-H322M cells assessed as cell growth at 10 uM relative to untreated control; format: functional; details: read-out: Activity
Method in brief: (§3)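 First stage of the NCI DTP 60 human tumour cell-line screen. Cells were exposed to a single dose of 10 µM. Output is reported as growth % relative to control.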

COLO 205 = experiment: Growth inhibition of human COLO205 cells assessed as cell growth at 10 uM relative to untreated control; format: functional; details: read-out: Activity; method in brief: as §1
HT-29 = experiment: Growth inhibition of human HT-29 cells assessed as cell growth at 10 uM relative to untreated control; format: functional; details: read-out: Activity; method in brief: as §1
KM12 = experiment: Growth inhibition of human KM12 cells assessed as cell growth at 10 uM relative to untreated control; format: functional; details: read-out: Activity; method in brief: as §1
SW-620 = experiment: Growth inhibition of human SW620 cells assessed as cell growth at 10 uM relative to untreated control; format: functional; details: read-out: Activity; method in brief: as §2
SF-295 [3] = experiment: Growth inhibition of human SF295 cells assessed as cell growth at 10 uM relative to untreated control; format: functional; details: read-out: Activity; method in brief: as §3
SF-539 [4] = experiment: Growth inhibition of human SF539 cells assessed as cell growth at 10 uM relative to untreated control; format: functional; details: read-out: Activity; method in brief: as §3
SNB-19 = experiment: Growth inhibition of human SNB19 cells assessed as cell growth at 10 uM relative to untreated control; format: functional; details: read-out: Activity; method in brief: as §2
U-251 = experiment: Growth inhibition of human U251 cells assessed as cell growth at 10 uM relative to untreated control; format: functional; details: read-out: Activity; method in brief: as §2
SK-MEL-5 [5] = experiment: Growth inhibition of human SK-MEL-5 cells assessed as cell growth at 10 uM relative to untreated control; format: functional; details: read-out: Activity; method in brief: as §3
UACC-257 [6] = experiment: Growth inhibition of human UACC257 cells assessed as cell growth at 10 uM relative to untreated control; format: functional; details: read-out: Activity; method in brief: as §2
OVCAR-4 [7] = experiment: Growth inhibition of human OVCAR4 cells assessed as cell growth at 10 uM relative to untreated control; format: functional; details: read-out: Activity; method in brief: as §3
OVCAR-8 = experiment: Growth inhibition of human OVCAR8 cells assessed as cell growth at 10 uM relative to untreated control; format: functional; details: read-out: Activity; method in brief: as §3
PC-3 = experiment: Growth inhibition of human PC3 cells assessed as cell growth at 10 uM relative to untreated control; format: functional; details: read-out: Activity; method in brief: as §3
DU-145 = experiment: Growth inhibition of human DU145 cells assessed as cell growth at 10 uM relative to untreated control; format: functional; details: read-out: Activity; method in brief: as §1
[8] = Growth inhibition of human Hs 578T cells assessed as cell growth at 10 uM relative to untreated control; format: functional; details: read-out: Activity; method in brief: as §1
BT-549 = experiment: Growth inhibition of human BT549 cells assessed as cell growth at 10 uM relative to untreated control; format: functional; details: read-out: Activity; method in brief: as §1
CCRF-CEM = experiment: Growth inhibition of human CCRF-CEM cells; format: functional
Method in brief: (§4)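 NCI DTP 60-cell-line screen, second stage: five-dose testing across the human tumour panel. GI₅₀ taken as the concentration needed to inhibit cell growth by 50% in each cell line.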

HL-60(TB) = experiment: Growth inhibition of human HL-60(TB) cells; format: functional
Method in brief: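 NCI DTP NCI-60 screen, second stage: five-dose testing across 60 human tumour cell lines from nine tissue types. GI50 is the concentration that inhibits cell growth by 50%, obtained for each cell line.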

K562 [9] = experiment: Growth inhibition of human K562 cells; format: functional; method in brief: as §4
[10] = Growth inhibition of human RPMI8266 cells; format: functional
Method in brief: (§5)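 Part of the NCI DTP 60-cell-line panel. After the single-dose stage, cells were tested at five doses. Read-out is the GI50, the concentration giving 50% inhibition of cell growth, derived for each cell line.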

SR [11] = experiment: Growth inhibition of human SR cells; format: functional
Method in brief: (§6)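 This is the second, five-dose stage of the NCI DTP 60-cell-line screen. GI50 is the concentration that inhibits cell growth by 50%, derived for each cell line.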

EKVX = experiment: Growth inhibition of human EKVX cells; format: functional; method in brief: as §4
SF-268 = experiment: Growth inhibition of human SF268 cells; format: functional; method in brief: as §5
SF-295 [12] = experiment: Growth inhibition of human SF295 cells; format: functional; method in brief: as §5
SF-539 [13] = experiment: Growth inhibition of human SF539 cells; format: functional; method in brief: as §5
SNB-75 = experiment: Growth inhibition of human SNB75 cells; format: functional; method in brief: as §6
M14 = experiment: Growth inhibition of human M14 cells; format: functional; method in brief: as §4
Malme-3M = experiment: Growth inhibition of human MALME-3M cells; format: functional; method in brief: as §4
SK-MEL-28 = experiment: Growth inhibition of human SK-MEL-28 cells; format: functional; method in brief: as §5
SK-MEL-5 [14] = experiment: Growth inhibition of human SK-MEL-5 cells; format: functional; method in brief: as §5
UACC-257 [15] = experiment: Growth inhibition of human UACC257 cells; format: functional; method in brief: as §6
UACC-62 = experiment: Growth inhibition of human UACC62 cells; format: functional; method in brief: as §6
OVCAR-3 = experiment: Growth inhibition of human OVCAR3 cells; format: functional; method in brief: as §5
OVCAR-4 [16] = experiment: Growth inhibition of human OVCAR4 cells; format: functional; method in brief: as §5
OVCAR-5 = experiment: Growth inhibition of human OVCAR5 cells; format: functional; method in brief: as §5
A498 = experiment: Growth inhibition of human A498 cells; format: functional; method in brief: as §4
ACHN = experiment: Growth inhibition of human ACHN cells; format: functional; method in brief: as §4
RXF 393 = experiment: Growth inhibition of human RXF393 cells; format: functional; method in brief: as §5
TK-10 = experiment: Growth inhibition of human TK10 cells; format: functional; method in brief: as §6
MCF7 = experiment: Growth inhibition of human MCF7 cells; format: functional; method in brief: as §5
NCI/ADR-RES = experiment: Growth inhibition of human NCI/ADR-RES cells; format: functional; method in brief: as §5
[17] = Growth inhibition of human Hs 578T cells; format: functional; method in brief: as §4
MDA-MB-435 = experiment: Growth inhibition of human MDA-MB-435 cells; format: functional; method in brief: as §5
T47D = experiment: Growth inhibition of human T47D cells; format: functional; method in brief: as §6
MDA-MB-468 [18] = experiment: Growth inhibition of human MDA-MB-468 cells assessed as cell growth at 10 uM relative to untreated control; format: functional; details: read-out: Activity; method in brief: as §3
MDA-MB-468 [19] = experiment: Growth inhibition of human MDA-MB-468 cells; format: functional; method in brief: as §5
IGROV-1 = experiment: Growth inhibition of human IGROV1 cells assessed as cell growth at 10 uM relative to untreated control; format: functional; details: read-out: Activity; method in brief: as §1

## N=C1c2nc3n(c2C(=O)c2nc4n(c21)CCCC4)CCCC3
HeLa
  IC50: 1.55 µM
K562 [1]
  growth at 10 µM: 81.4%
SR [2]
  growth at 10 µM: 69.5%
NCI-H322M
  growth at 10 µM: 27.7%
COLO 205
  growth at 10 µM: -88.6%
HT-29
  growth at 10 µM: -13.7%
KM12
  growth at 10 µM: 66.7%
SW-620
  growth at 10 µM: 23.7%
SF-295 [3]
  growth at 10 µM: -85.7%
SF-539 [4]
  growth at 10 µM: -21.7%
SNB-19
  growth at 10 µM: 30%
U-251
  growth at 10 µM: 50.6%
SK-MEL-5 [5]
  growth at 10 µM: -98%
UACC-257 [6]
  growth at 10 µM: -6.6%
OVCAR-4 [7]
  growth at 10 µM: 96.2%
OVCAR-8
  growth at 10 µM: 91.5%
PC-3
  growth at 10 µM: 90.5%
DU-145
  growth at 10 µM: -93.9%
[8]
  growth at 10 µM: -28.6%
BT-549
  growth at 10 µM: -37.2%
CCRF-CEM
  GI50: 49 µM
HL-60(TB)
  GI50: 23.4 µM
K562 [9]
  GI50: 20.4 µM
[10]
  GI50: 25.7 µM
SR [11]
  GI50: 8.51 µM
EKVX
  GI50: 25.1 µM
SF-268
  GI50: 8.51 µM
SF-295 [12]
  GI50: 1.74 µM
SF-539 [13]
  GI50: 2.57 µM
SNB-75
  GI50: 2.19 µM
M14
  GI50: 1.78 µM
Malme-3M
  GI50: 1.86 µM
SK-MEL-28
  GI50: 2.09 µM
SK-MEL-5 [14]
  GI50: 1.2 µM
UACC-257 [15]
  GI50: 1.95 µM
UACC-62
  GI50: 1.74 µM
OVCAR-3
  GI50: 20.4 µM
OVCAR-4 [16]
  GI50: 34.7 µM
OVCAR-5
  GI50: 2.63 µM
A498
  GI50: 6.03 µM
ACHN
  GI50: 30.9 µM
RXF 393
  GI50: 16.6 µM
TK-10
  GI50: 70.8 µM
MCF7
  GI50: 1.86 µM
NCI/ADR-RES
  GI50: 35.5 µM
[17]
  GI50: 2.19 µM
MDA-MB-435
  GI50: 0.245 µM
T47D
  GI50: 17.4 µM
MDA-MB-468 [18]
  growth at 10 µM: 68.1%
MDA-MB-468 [19]
  GI50: 14.8 µM

## O=C1c2nc3n(c2C(=O)c2nc4n(c21)CCCC4)CCCC3
HeLa
  IC50: 1.67 µM
K562 [1]
  growth at 10 µM: 107%
SR [2]
  growth at 10 µM: 101%
NCI-H322M
  growth at 10 µM: 106%
COLO 205
  growth at 10 µM: 116%
HT-29
  growth at 10 µM: 104%
KM12
  growth at 10 µM: 92.1%
SW-620
  growth at 10 µM: 104%
SF-295 [3]
  growth at 10 µM: 87.9%
SF-539 [4]
  growth at 10 µM: 121%
SNB-19
  growth at 10 µM: 98.6%
U-251
  growth at 10 µM: 97.5%
SK-MEL-5 [5]
  growth at 10 µM: 87.6%
UACC-257 [6]
  growth at 10 µM: 96.9%
IGROV-1
  growth at 10 µM: 107%
OVCAR-4 [7]
  growth at 10 µM: 100%
OVCAR-8
  growth at 10 µM: 103%
PC-3
  growth at 10 µM: 102%
DU-145
  growth at 10 µM: 101%
[8]
  growth at 10 µM: 102%
MDA-MB-468 [18]
  growth at 10 µM: 95.6%
